Screens from PubChem BioAssay.
NR1D1 modulator: Rev-erb alpha (human) modulation; Rev-erbα–FITC-DNA binding, fluorescence polarization, 90 min; activity, % at 10 µM; P20393; 370,000 compounds, 0.79% hits;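 active = activity above about 14%, limit read from the data; passing the limit was not always enough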;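 also: 0% = DMSO wells with 35 nM protein and 100% = DMSO wells with 750 nM protein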
Target sequence (P20393 whole entry, looked up): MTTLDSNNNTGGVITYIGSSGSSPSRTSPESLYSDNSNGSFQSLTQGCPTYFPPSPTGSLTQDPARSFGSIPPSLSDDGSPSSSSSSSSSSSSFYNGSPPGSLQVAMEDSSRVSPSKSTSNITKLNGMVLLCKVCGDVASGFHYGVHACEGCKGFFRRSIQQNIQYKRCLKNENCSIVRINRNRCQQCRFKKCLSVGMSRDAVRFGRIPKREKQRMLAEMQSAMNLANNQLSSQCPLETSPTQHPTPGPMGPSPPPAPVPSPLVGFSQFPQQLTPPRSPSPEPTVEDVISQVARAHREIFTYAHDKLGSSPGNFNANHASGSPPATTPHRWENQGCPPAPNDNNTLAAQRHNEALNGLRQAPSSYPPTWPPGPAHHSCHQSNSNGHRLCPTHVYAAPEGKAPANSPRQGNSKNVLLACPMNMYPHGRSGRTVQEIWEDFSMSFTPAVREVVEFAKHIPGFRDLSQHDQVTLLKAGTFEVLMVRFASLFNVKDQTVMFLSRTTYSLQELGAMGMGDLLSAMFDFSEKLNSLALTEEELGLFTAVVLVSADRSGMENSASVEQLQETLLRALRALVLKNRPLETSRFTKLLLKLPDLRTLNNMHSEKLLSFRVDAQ
NR2E3 ag-1: agonists of human nuclear receptor NR2E3; 320,000 compounds, 0.12% hits; inhibition of corepressor binding, % at 4.78 µM; Q9Y5X4; GST-NR2E3/biotin-RetCOR TR-FRET, 1536-well; AID 2300;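 active = percent inhibition above the cutoff of mean plus 3 SD of all tested compounds, set per screening campaign, cut at about 20% in these data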;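 also: 0% = DMSO wells and 100% = biotin wells as full block of FRET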
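Format: 1536-well format; test system: GST-NR2E3 and biotin-RetCOR proteins; read-out basis: percent inhibition of TR-FRET ratio; timing: 5 h incubation at 4 °C; detection: time-resolved FRET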
NR2E3 ag-2: activates human NR2E3 receptor; inhibition of corepressor binding, % at 3.98 µM; 360,000 compounds, 0.35% hits; AID 602229; CHO-S Gal4-NCOR/VP16-NR2E3 two-hybrid, luciferase;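 active = inhibition above the mean of all tested compounds plus 3 SD, cut at about 70% in these data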;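 also: 0% = DMSO with NR2E3 transfected cells and 100% = cells lacking NR2E3 construct; higher means lower luciferase signal from less NR2E3 corepressor binding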
PKA-R1A act: activates the PKA-R1A holoenzyme complex; 340,000 compounds, 0.083% hits; PKA-R1A dissociation, Cy5-IP20 fluorescence polarization; scaled: DMSO 0%, 113 µM cGMP 100%; activation, % at 11.4 µM;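 active = percent activation above the mean of all tested compounds plus 3 SD, cut at about 19% in these data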;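 also: higher means more PKAc released from R1A so a rise in polarization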
PKA-R2B act: PKA-R2B complex activation; activation, % at 11.4 µM; P22694+P31323; PKA-R2B holoenzyme dissociation, Cy5-IP20 fluorescence polarization; R2B truncated from residue 108, S112A mutant; 0% DMSO only, 100% 113 µM cGMP; 340,000 compounds, 0.079% hits;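 active = activation above a cutoff set at the mean over all compounds plus 3 SD, cut at about 18% in these data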;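 also: higher means more holoenzyme dissociation and a rise in polarization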
PG9 binder: binds the HIV-1 gp120 antibody PG9; TR-FRET gp120-PG9 antibody binding; inhibition, % at 6.7 µM; 360,000 compounds, 0.43% hits; AID 624416; in the data active = inhibition above about 8.5%
NR1D1 mod conf: confirmation of modulators of human Rev-erb alpha DNA binding | shares compounds with NR1D1 modulator | Rev-erb alpha FITC-DNA binding, fluorescence polarization, 90 min | activation, % at 25 µM | 3,000 compounds, 61% hits;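 active = activation at or above a set limit, or at least 3 SD above the negative control mean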;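 also: 0% = 35 nM protein with DMSO and 100% = 750 nM protein high control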
RORg DNA counter: RORgamma DNA-binding activity, dose-response counter-screen | IC50, µM | shares compounds with NR1D1 modulator | AID 1259320 | purified RORgamma protein-FITC-DNA binding, fluorescence polarization | 910 compounds, 8% hits;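 active = Compounds whose fitted half-maximal concentration for disrupting protein-DNA binding is below 10 micromolar; the record names Rev-erb in its text, so the target is in doubt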
* marks the source's active call; other numbers are inactive results; ! = a repeat was not active. Most compounds without a hit are left out; they make up all but 1.6% or so of the library.

Screening Nn1c(SCC(=O)Nc2ccc(C(=O)O)cc2)nnc1-c1ccco1 returned NR1D1 modulator -2.
Screening Cc1ccc2c(c1)N(CCCC(=O)N(C)Cc1ccc(F)cc1)C(=O)CO2 returned NR1D1 modulator -5.
`CC1CC1C(=O)Nc1nc(-c2cccs2)c(-c2cccs2)s1` (configuration not stated) gave NR1D1 modulator 53*, NR2E3 ag-1 2, NR2E3 ag-2 -21, PKA-R1A act 5, PKA-R2B act 4, PG9 binder 4, NR1D1 mod conf 75* and RORg DNA counter inactive.
For CCOC(=O)CC[C@@]1(C(=O)OCC)C[C@@H](CC(=O)NCc2ccc(OC)c(OC)c2)C(=O)N2CCCC=C21 the results were NR1D1 modulator 5.
COC(=O)CC#N was read as NR1D1 modulator -2, NR2E3 ag-1 0, NR2E3 ag-2 -10, PKA-R1A act 1, PKA-R2B act 1 and PG9 binder -1.
For COC(=O)[C@]12C[C@H](CC(=O)NCc3ccc(C)o3)C(=O)N(Cc3ccccc3)C1=C[C@H](C(C)C)O[C@@H]2C1CC1 the results were NR1D1 modulator 1 and PG9 binder 0.
Cc1nn(-c2ccccc2)c2nc(N)c(C#N)c(-c3ccc(F)cc3)c12 was read as NR1D1 modulator 5, NR2E3 ag-1 0, NR2E3 ag-2 -27, PKA-R1A act -8, PKA-R2B act -13 and PG9 binder -1.
`Cc1cccc(C)c1NC(=O)CSc1ncnc2[nH]ncc12` gave NR1D1 modulator 23*, NR2E3 ag-2 -5, PKA-R1A act -12, PKA-R2B act 2, PG9 binder 1 and NR1D1 mod conf 18*.
Cc1cccc(NC(=O)CN(C)C(=O)c2ccc(N3CCCCCC3)c([N+](=O)[O-])c2)c1C was read as NR1D1 modulator 17*, NR2E3 ag-2 41, PKA-R1A act 5, PKA-R2B act 0, PG9 binder 0 and NR1D1 mod conf -4.
`O=C(c1cc(COc2c(F)cccc2F)on1)N1CCC(c2ccccc2Cl)C1` (configuration not stated) gave NR1D1 modulator 0, NR2E3 ag-1 4, NR2E3 ag-2 -39, PKA-R1A act -10, PKA-R2B act 1 and PG9 binder -2.
`c1csc(-c2nc(-c3ccc(-c4ccon4)s3)no2)c1` gave NR1D1 modulator 21*, NR2E3 ag-1 -6, NR2E3 ag-2 -71, PKA-R1A act -6, PKA-R2B act -9, PG9 binder 5 and NR1D1 mod conf 11.
`CC(C)(C)C1=Nn2c(nnc2-c2ccc(C(C)(C)C)cc2)SC1` gave NR1D1 modulator -6.
`OC(c1ccccc1)(c1ccccc1)C1CCN(CCCOc2ccc(OC(F)(F)F)cc2)CC1` gave NR1D1 modulator 2.
Screening COc1ccc(N2C(=O)c3cccc4cccc(c34)C2=O)cc1 returned NR1D1 modulator 28*, NR2E3 ag-1 4, NR2E3 ag-2 -4, PKA-R1A act -5, PKA-R2B act -11, PG9 binder -1 and NR1D1 mod conf 26*.
Screening Cc1[nH]nc2nc(SCC(=O)NC3CCCCC3)n(-c3ccc(Br)cc3)c(=N)c12 returned NR1D1 modulator 64*, NR2E3 ag-1 1, NR2E3 ag-2 1, PKA-R1A act -1, PKA-R2B act -5, PG9 binder 4, NR1D1 mod conf 65* and RORg DNA counter inactive.
For O=C(OCC(=O)N1CCCc2ccccc21)c1cc(Br)ccc1O the results were NR1D1 modulator 36*, NR2E3 ag-1 2, NR2E3 ag-2 14, PKA-R1A act -7, PKA-R2B act -18, PG9 binder -1 and NR1D1 mod conf 26*.
For O=C(N/N=C/c1ccsc1)c1cc(-c2ccncc2)nc2ccccc12 the results were NR1D1 modulator -3, NR2E3 ag-1 -3, NR2E3 ag-2 -48, PKA-R1A act 5, PKA-R2B act -4 and PG9 binder -1.
For O=C(Nc1ccc(F)cc1)c1oc2ccccc2c1NC(=O)C1CCCC1 the results were NR1D1 modulator 26*, NR2E3 ag-1 -2, NR2E3 ag-2 -13, PKA-R1A act 0, PKA-R2B act -13 and NR1D1 mod conf 1.
Screening O=C(CCn1nnc2ccccc21)Nc1nnc(COc2ccccc2F)s1 returned NR1D1 modulator 1, NR2E3 ag-1 3, NR2E3 ag-2 -23, PKA-R1A act -2, PKA-R2B act -3 and PG9 binder 2.
For CCCn1c(=O)[nH]c(=O)c2c(C(=O)OCC)cc(-c3cccs3)nc21 the results were NR1D1 modulator 30*, NR2E3 ag-1 3, NR2E3 ag-2 -3, PKA-R1A act 10, PKA-R2B act -4, PG9 binder 0 and NR1D1 mod conf 27*.
For Cc1ccc(F)cc1C(=O)N(Cc1ccccn1)CC1CCCO1 (configuration not stated) the results were NR1D1 modulator 10.
For Nn1c(SCC(=O)N2CCOCC2)nnc1-c1cc(-c2ccc(F)cc2)n[nH]1 the results were NR1D1 modulator 3.
For CC(C)N1CCCCC(NC(=O)c2ccc(F)cc2)C1=O (configuration not stated) the results were NR1D1 modulator 10.
O=C(NN1CCOCC1)c1cc(-c2ccc(Br)s2)nc2ccccc12 was read as NR1D1 modulator 32*, NR2E3 ag-1 -1, NR2E3 ag-2 -25, PKA-R1A act -5, PKA-R2B act -9, PG9 binder -10 and NR1D1 mod conf 7.
For O=C(O)CN(CCN(CC(=O)O)CC(=O)O)CC(=O)O the results were NR1D1 modulator 50* and NR1D1 mod conf 3.
Screening CC(=O)Nc1ccc(N2C(=O)c3cccc4c(O)ccc(c34)C2=O)cc1 returned NR1D1 modulator 29*, NR2E3 ag-1 -5, NR2E3 ag-2 -33, PKA-R1A act 4, PKA-R2B act -6, PG9 binder -7, NR1D1 mod conf 40* and RORg DNA counter 1.2*.
`COC(=O)c1cccc(Cn2ccc3ccc(-c4ccc5ccn(C(=O)c6cccc(OC)c6)c5c4)cc32)c1` gave NR1D1 modulator 39*, NR1D1 mod conf 54* and RORg DNA counter inactive.
